In publication PMC2957851 (ACS Chemical Neuroscience, 2010):
“Also recorded” adds a separate entry of the source.

Tests used:
rat mGlu5 [1] = target: T1, rat mGlu5 (Rattus norvegicus, UniProt P31424); assay type: cell-based
Outline: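 Rat mGlu5 HEK293 stable cells, plated at 30,000/well in glutamate/glutamine-free medium (dialysed FBS) ≥24 h. Loaded 45 min at 37 °C with 2 μM Fluo4-AM in HBSS, 20 mM HEPES, 2.5 mM probenecid, pH 7.4. Increasing test compound added at 19 s, EC20 glutamate at 109 s. Fluorescence read for 160 s. EC50 from curve fits.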

rat mGlu2 = rat mGlu2 (Rattus norvegicus, UniProt P31421); assay: Selectivity fold-shift, GIRK thallium flux in HEK/GIRK cells; assay type: cell-based; conditions: 30 μM test compound
Chain of rat mGlu2 (P31421 19-872): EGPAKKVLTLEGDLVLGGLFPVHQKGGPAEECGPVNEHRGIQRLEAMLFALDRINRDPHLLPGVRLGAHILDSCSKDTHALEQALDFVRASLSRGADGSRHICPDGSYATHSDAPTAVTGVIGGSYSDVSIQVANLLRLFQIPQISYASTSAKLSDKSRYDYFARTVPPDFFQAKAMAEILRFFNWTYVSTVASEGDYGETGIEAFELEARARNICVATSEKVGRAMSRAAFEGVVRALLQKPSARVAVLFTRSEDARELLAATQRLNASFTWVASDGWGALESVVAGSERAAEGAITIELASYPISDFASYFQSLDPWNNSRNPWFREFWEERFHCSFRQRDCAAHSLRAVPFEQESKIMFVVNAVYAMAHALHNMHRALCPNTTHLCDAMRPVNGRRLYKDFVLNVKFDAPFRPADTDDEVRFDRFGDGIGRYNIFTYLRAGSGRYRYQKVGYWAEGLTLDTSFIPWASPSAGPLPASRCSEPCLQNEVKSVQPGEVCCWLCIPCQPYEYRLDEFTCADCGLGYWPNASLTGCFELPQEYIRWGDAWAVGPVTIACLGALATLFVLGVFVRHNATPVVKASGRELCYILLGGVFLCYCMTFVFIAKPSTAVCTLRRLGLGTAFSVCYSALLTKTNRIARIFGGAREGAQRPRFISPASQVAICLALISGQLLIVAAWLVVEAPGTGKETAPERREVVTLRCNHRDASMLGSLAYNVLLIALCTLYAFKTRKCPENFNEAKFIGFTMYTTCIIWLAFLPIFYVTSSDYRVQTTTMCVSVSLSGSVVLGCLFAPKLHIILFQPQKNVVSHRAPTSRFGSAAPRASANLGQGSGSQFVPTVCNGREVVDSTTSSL
Outline: (§1)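 HEK cell lines expressing GIRK plus rat mGlu2, 3, 4, 7 or 8 or human mGlu6 were plated overnight at 37 °C. Cells were loaded with 1 μM Fluozin2-AM for 1 h at room temperature. Vehicle or 30 μM test compound was added, then varying glutamate 2.5 min later in thallium buffer (12 mM thallium sulfate). Glutamate curves were fitted by nonlinear regression. Three experiments were run in duplicate or triplicate, mean ± SEM.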

rat mGlu8 = rat mGlu8 (Rattus norvegicus, UniProt P70579); assay: as above; assay type: cell-based; conditions: 30 μM test compound
Outline: as §1

rat mGlu5 [2] = target: T1, rat mGlu5; assay: Single-point PAM screen, potentiation of EC20 glutamate calcium response; assay type: cell-based; conditions: 1 μM test compound
Outline: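 HEK293 cells stably expressing rat mGlu5 were plated at 30,000/well in glutamate/glutamine-free medium about 24 h ahead. Cells were loaded with 2 μM Fluo4-AM for 45 min at 37 °C in HBSS/HEPES/probenecid (pH 7.4). Vehicle or 1 μM test compound was added at 19 s, then glutamate at EC20 at 109 s. Fluorescence recorded for 160 s.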

rat mGlu7 = rat mGlu7 (Rattus norvegicus, UniProt P35400); assay: Selectivity fold-shift, GIRK thallium flux in HEK/GIRK cells; assay type: cell-based; conditions: 30 μM test compound
Outline: as §1

rat mGlu4 = rat mGlu4 (Rattus norvegicus, UniProt P31423); assay: as above; assay type: cell-based; conditions: 30 μM test compound
Chain of rat mGlu4 (P31423 33-912): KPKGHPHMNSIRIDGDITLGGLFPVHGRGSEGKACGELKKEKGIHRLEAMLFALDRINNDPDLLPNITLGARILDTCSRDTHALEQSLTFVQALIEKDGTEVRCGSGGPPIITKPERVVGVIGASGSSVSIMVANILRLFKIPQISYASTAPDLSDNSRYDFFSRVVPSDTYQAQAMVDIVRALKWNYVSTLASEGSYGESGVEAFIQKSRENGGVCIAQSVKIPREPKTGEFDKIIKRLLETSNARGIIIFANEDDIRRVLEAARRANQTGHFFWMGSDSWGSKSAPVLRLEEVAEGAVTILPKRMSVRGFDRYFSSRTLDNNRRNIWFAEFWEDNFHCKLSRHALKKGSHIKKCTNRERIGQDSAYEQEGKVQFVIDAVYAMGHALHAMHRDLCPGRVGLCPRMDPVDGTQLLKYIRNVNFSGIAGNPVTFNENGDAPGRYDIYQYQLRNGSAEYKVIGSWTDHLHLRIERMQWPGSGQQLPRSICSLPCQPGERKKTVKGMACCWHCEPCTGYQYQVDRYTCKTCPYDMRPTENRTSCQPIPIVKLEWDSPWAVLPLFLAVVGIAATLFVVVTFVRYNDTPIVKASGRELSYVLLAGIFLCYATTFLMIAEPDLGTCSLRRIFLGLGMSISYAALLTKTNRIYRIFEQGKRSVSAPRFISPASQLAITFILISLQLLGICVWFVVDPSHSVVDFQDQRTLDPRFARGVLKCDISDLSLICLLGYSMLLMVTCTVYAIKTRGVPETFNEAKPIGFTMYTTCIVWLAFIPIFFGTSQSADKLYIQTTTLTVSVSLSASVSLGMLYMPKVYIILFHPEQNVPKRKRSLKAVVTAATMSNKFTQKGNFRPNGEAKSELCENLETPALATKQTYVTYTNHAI
Outline: as §1

rat mGlu5 [3] = target: T1, rat mGlu5; assay: Antagonist; assay type: cell-based; conditions: 10 μM test compound
Outline: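 HEK293 cells stably expressing rat mGlu5 were plated in glutamate/glutamine-free medium 24 h ahead. Cells were loaded with 2 μM Fluo4-AM in HBSS with 2.5 mM probenecid and 20 mM HEPES, pH 7.4, for 45 min at 37 °C. Vehicle or 10 μM test compound went in at 19 s, then ~EC80 glutamate at 109 s. Fluorescence was read for 160 s and normalized to the 100 μM glutamate maximum. Three experiments were run in triplicate, mean ± SEM.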

rat mGlu3 = rat mGlu3 (Rattus norvegicus, UniProt P31422); assay: Selectivity fold-shift, GIRK thallium flux in HEK/GIRK cells; assay type: cell-based; conditions: 30 μM test compound
Outline: as §1

human mGlu6 = human mGlu6 (Homo sapiens, UniProt O15303); assay: as above; assay type: cell-based; conditions: 30 μM test compound
Chain of human mGlu6 (O15303 25-877): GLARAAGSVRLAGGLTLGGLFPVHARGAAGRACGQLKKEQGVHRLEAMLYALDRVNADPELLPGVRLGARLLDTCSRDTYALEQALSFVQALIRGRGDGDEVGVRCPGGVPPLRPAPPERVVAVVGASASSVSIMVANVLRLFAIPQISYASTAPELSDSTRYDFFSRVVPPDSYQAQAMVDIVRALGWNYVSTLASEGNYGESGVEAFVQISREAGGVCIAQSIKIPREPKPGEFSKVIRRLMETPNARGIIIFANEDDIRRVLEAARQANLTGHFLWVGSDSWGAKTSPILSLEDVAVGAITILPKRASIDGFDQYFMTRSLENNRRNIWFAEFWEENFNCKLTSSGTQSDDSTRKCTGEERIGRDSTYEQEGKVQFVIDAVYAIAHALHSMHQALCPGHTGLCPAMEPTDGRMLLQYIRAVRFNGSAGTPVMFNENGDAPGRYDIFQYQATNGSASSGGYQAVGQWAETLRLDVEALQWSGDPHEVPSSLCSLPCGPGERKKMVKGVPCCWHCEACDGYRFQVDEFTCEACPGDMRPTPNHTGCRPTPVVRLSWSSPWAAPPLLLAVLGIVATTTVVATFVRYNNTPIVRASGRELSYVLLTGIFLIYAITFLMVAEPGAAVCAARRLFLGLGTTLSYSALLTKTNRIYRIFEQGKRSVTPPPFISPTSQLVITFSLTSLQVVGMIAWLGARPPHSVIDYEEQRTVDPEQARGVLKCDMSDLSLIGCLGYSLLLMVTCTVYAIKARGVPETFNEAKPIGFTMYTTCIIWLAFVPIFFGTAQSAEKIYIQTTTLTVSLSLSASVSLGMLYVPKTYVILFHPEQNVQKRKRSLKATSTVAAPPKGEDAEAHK
Outline: as §1

F585I/rmGlu5 = F585I/rmGlu5 (Rattus norvegicus, UniProt P31424, F585I); assay type: cell-based; conditions: VU0357121 at 1 μM; transiently transfected HEK293
Chain of F585I/rmGlu5 (P31424 21-1203 F585I): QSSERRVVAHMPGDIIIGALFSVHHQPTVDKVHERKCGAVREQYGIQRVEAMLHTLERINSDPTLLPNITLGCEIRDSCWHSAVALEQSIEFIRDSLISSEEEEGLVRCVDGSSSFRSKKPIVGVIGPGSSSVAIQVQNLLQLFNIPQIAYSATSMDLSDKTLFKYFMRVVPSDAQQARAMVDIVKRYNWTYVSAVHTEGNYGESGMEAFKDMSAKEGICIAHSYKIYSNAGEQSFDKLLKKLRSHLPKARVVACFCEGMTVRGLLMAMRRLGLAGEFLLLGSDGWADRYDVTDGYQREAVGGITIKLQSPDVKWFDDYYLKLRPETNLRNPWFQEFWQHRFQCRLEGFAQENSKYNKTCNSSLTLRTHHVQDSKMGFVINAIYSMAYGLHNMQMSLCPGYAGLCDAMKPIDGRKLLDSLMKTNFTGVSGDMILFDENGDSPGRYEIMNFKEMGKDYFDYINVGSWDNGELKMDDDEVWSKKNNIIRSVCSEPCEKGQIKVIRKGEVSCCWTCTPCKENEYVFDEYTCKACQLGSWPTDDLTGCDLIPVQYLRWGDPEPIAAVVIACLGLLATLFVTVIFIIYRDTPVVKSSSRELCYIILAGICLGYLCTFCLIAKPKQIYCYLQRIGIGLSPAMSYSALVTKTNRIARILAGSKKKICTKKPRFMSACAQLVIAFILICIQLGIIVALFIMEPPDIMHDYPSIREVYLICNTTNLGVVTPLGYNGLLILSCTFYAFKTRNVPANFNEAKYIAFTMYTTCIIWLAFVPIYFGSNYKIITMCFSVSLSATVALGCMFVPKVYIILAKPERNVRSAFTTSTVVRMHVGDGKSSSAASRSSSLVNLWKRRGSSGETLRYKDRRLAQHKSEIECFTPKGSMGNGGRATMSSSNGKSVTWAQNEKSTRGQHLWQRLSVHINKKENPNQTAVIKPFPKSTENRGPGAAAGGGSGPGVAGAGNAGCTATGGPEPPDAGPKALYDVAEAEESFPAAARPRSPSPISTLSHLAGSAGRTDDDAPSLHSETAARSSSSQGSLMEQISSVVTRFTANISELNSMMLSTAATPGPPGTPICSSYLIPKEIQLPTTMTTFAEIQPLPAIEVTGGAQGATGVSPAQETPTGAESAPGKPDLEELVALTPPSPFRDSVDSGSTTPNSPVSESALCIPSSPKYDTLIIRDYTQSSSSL
Outline: (§2)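 HEK293 cells were transiently transfected with mutant rat mGlu5 cDNA using FuGENE 6, plated the next day and assayed the following day. Cells were Fluo4-AM loaded in HBSS/HEPES/probenecid at pH 7.4. Vehicle or a fixed 1 μM PAM was added, then increasing glutamate. Calcium fluorescence was read for 160 s. Glutamate concentration–response curves were fitted by nonlinear regression to compare EC50 values.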

A809V/rmGlu5 = A809V/rmGlu5 (Rattus norvegicus, UniProt P31424, A809V); assay type: cell-based; conditions: VU0357121 at 1 μM; transiently transfected HEK293
Chain of A809V/rmGlu5 (P31424 21-1203 A809V): as the sequence (P31424 21-1203 F585I) above, with I565F, A789V counted along it
Outline: as §2

rat mGlu1 = rat mGlu1 (Rattus norvegicus, UniProt P23385); assay: Selectivity fold-shift, calcium assay in HEK293 cells expressing mGlu1; assay type: cell-based; conditions: 30 μM test compound
Chain of rat mGlu1 (P23385 19-1199): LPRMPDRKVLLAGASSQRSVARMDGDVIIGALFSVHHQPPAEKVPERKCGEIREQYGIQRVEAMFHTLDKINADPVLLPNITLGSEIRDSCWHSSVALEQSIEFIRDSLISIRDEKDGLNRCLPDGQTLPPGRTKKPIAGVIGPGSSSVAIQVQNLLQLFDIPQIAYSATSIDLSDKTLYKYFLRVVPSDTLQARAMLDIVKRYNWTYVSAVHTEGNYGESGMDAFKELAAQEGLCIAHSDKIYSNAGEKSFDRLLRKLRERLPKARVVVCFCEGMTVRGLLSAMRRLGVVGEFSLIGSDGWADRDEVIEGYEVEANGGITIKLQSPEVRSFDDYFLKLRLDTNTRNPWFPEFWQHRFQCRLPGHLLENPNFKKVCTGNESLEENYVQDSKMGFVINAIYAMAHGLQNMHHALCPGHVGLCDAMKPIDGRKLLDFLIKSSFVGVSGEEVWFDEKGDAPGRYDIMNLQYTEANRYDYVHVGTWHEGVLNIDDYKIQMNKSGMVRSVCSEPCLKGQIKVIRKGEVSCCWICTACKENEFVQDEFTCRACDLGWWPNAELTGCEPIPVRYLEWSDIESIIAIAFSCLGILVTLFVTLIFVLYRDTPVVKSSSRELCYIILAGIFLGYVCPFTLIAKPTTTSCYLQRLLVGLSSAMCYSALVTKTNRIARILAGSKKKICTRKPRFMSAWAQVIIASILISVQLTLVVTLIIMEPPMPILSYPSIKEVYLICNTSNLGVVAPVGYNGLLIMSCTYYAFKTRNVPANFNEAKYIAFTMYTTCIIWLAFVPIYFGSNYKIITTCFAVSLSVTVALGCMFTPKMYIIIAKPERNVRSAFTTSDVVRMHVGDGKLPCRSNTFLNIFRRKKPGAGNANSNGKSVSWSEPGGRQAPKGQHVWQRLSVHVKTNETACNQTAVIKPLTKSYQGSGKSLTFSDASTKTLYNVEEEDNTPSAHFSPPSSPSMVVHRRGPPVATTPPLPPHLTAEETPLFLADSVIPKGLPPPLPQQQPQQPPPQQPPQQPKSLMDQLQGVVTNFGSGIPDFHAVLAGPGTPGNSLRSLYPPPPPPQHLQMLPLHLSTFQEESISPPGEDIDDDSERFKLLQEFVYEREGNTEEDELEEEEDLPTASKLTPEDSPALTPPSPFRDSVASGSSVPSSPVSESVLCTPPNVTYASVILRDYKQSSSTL
Outline: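 HEK293 cells stably expressing rat mGlu1, handled as for mGlu5 cells: plated in glutamate/glutamine-free medium, loaded with 2 μM Fluo4-AM (45 min, 37 °C, pH 7.4, with probenecid). Vehicle or 30 μM test compound added, then increasing glutamate concentrations. Fluo-4 fluorescence read on FlexStation over 160 s. Concentration-response curves fit by nonlinear regression.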

rmGlu5 = conditions: CHO or HEK293 cells expressing rmGlu5; cited from earlier work
rat mGlu5 [4] = target: T1, rat mGlu5; assay type: cell-based; conditions: 10 μM test compound with VU0357121 50 nM, EC20 glutamate
Outline: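 Same Fluo4 calcium-flux protocol in rat mGlu5 HEK293 cells. Test compound (10 μM) or vehicle co-applied with reference mGlu5 PAM (50 nM) from one 4× solution, followed by EC20 glutamate. Fluorescence recorded 160 s. Groups compared with EC20 + PAM + vehicle control by one-way ANOVA with Dunnett's test.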

Solubility in assay = assay type: physicochemical; conditions: above 30 μM in assay
rat mGlu5 [5] = target: T1, rat mGlu5; assay type: cell-based; conditions: VU0365396 30 μM, EC20 glutamate

T1 sequence (P31424 21-1203): as the sequence (P31424 21-1203 F585I) above, with I565F counted along it

SMILES: CCCCOc1ccc(C(=O)Nc2ccc(F)cc2F)cc1 [VU0357121, 4-butoxy-N-(2,4-difluorophenyl)benzamide]
- increase in potency over the HTS hit (rat mGlu5 [1]; versus VU0040237): 10 fold
- modulation of agonist response (PAM activity) at mGlu2 (rat mGlu2): does not have PAM activity
- modulation of agonist response (PAM activity) at mGlu8 (rat mGlu8): does not have PAM activity
- potentiation of response to suboptimal (EC20) glutamate (rat mGlu5 [2]): potentiated the response to glutamate at submicromolar concentrations
- modulation of agonist response (PAM activity) at mGlu7 (rat mGlu7): does not have PAM activity
- modulation of agonist response (PAM activity) at mGlu4 (rat mGlu4): does not have PAM activity
- inhibition of the effect of EC80 glutamate on mGlu5 (rat mGlu5 [3]): did not inhibit the effect of glutamate on mGlu5
- modulation of agonist response (PAM activity) at mGlu3 (rat mGlu3): does not have PAM activity
- modulation of agonist response (PAM activity) at mGlu6 (human mGlu6): does not have PAM activity
- PAM response at the F585I/rmGlu5 mutant (F585I/rmGlu5): had no effect on its function
- PAM response at the A809V/rmGlu5 mutant (A809V/rmGlu5): inhibited the ability of VU0357121 to shift the glutamate concentration−response curve; also recorded: led to an inhibition of VU0357121 activity
- effect on glutamate concentration-response curve at mGlu1 (rat mGlu1): weak inhibition of glutamate responses at mGlu1

SMILES: CCCOc1ccc(C(=O)Nc2ccc(Cl)cn2)cc1 [VU0001850, N-(5-chloropyridin-2-yl)-4-propoxybenzamide]
- EC50 (rat mGlu5 [1]): 1300 nM
- potentiation of response to suboptimal (EC20) glutamate (rat mGlu5 [2]): potentiated the response to glutamate at submicromolar concentrations

SMILES: O=C(c1ccc(F)cc1)N1CCC[C@H](c2nc(-c3cccs3)no2)C1 [(S)-FTOPM, (S)-(4-fluorophenyl)(3-(3-(thiophen-2-yl)-1,2,4-oxadiazol-5-yl)piperidin-1-yl)methanone]
- intrinsic agonist activity at rmGlu5 (rmGlu5): display intrinsic agonist activity at moderate to high concentrations

SMILES: O=C(Nc1cc(-c2ccccc2)nn1-c1ccccc1)c1ccc([N+](=O)[O-])cc1 [VU-29, 4-nitro-N-(1,3-diphenyl-1H-pyrazol-5-yl)benzamide, reference compound]
- PAM response at the F585I/rmGlu5 mutant (F585I/rmGlu5): but not VU29 is lost
- PAM response at the A809V/rmGlu5 mutant (A809V/rmGlu5): is lost

SMILES: CNc1ncc(C#Cc2ccccc2)cn1 [MPPA, N-methyl-5-(phenylethynyl)pyrimidin-2-amine]
- intrinsic agonist activity at rmGlu5 (rmGlu5): have no effect on mGlu5 alone

SMILES: O=C(c1ccc(F)cc1)N1CCC[C@H](c2nc(-c3ccccn3)no2)C1 [(S)-FPOPM, (S)-(4-fluorophenyl)(3-(3-(pyridin-2-yl)-1,2,4-oxadiazol-5-yl)piperidin-1-yl)methanone]
- intrinsic agonist activity at rmGlu5 (rmGlu5): have no effect on mGlu5 alone

SMILES: CCCCOc1ccc(C(=O)Nc2ccc(Cl)cn2)cc1 [VU0125936, 4-butoxy-N-(5-chloropyridin-2-yl)benzamide]
- EC50 (rat mGlu5 [1]): 664 nM
- potentiation of response to suboptimal (EC20) glutamate (rat mGlu5 [2]): potentiated the response to glutamate at submicromolar concentrations

SMILES: O=C(Nc1ccc(Cl)cc1CN1C(=O)c2ccccc2C1=O)c1ccccc1O [CPPHA, N-{4-chloro-2-[(1,3-dioxo-1,3-dihydro-2H-isoindol-2-yl)methyl]phenyl}-2-hydroxybenzamide]
- PAM response at the F585I/rmGlu5 mutant (F585I/rmGlu5): is lost
- PAM response at the A809V/rmGlu5 mutant (A809V/rmGlu5): but not CPPHA is lost
- intrinsic agonist activity at rmGlu5 (rmGlu5): have no effect on mGlu5 alone

SMILES: CCCCOc1ccc(C(=O)Nc2ccccc2F)cc1 [VU0040237, 4-butoxy-N-(2-fluorophenyl)benzamide]
- EC50 (rat mGlu5 [1]): 350 nM
- potentiation of response to suboptimal (EC20) glutamate (rat mGlu5 [2]): potentiated the response to glutamate at submicromolar concentrations

SMILES: Cc1cccc(C#Cc2ccccc2)n1 [MPEP, 2-methyl-6(phenylethynyl)pyridine, reference compound]
- inhibition of the effect of EC80 glutamate on mGlu5 (rat mGlu5 [3]): blockade

SMILES: CCCCOc1ccc(C(=O)Nc2c(F)cccc2F)cc1 [VU0365396, 4-butoxy-N-(2,6-difluorophenyl)benzamide]
- inhibition of VU0357121 PAM activity (rat mGlu5 [4]): caused the most robust inhibition; also recorded: induces the most robust inhibition of VU0357121 effects
- solubility (Solubility in assay): limitations with solubility precluded studies with higher concentrations
- effect of VU0365396 on CPPHA-induced potentiation (rat mGlu5 [5]): had no effect on CPPHA-induced potentiation of mGlu5 responses; also recorded: has no effect on CPPHA activity
- effect of VU0365396 on the VU0357121 CRC (rat mGlu5 [5]): induced a parallel rightward shift in the VU0357121 CRC; also recorded: induces a parallel rightward shift in the VU0357121 concentration−response curve

SMILES: N#Cc1cccc(C(=O)Nc2cc(-c3ccccc3)nn2-c2ccccc2)c1 [CDPPB, 3-cyano-N-(1,3-diphenyl-1H-pyrazol-5-yl)benzamide]
- intrinsic agonist activity at rmGlu5 (rmGlu5): display intrinsic agonist activity at moderate to high concentrations
